ChEMBL document CHEMBL1156621, “Synthesis and cellular effects of cycloterpenals: cyclohexadienal-based activators of neurite outgrowth” (2008)
Converted amounts (≈) assume the structure as drawn. The source made the active and inactive calls. The rule behind the calls is not given here.

Key:
PC-12 [1] = test: Induction of neurite outgrowth in rat PC12 cells at 10 ug/mL after 7 days; type: functional, cell-based
Procedure, shortened: (§1)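 Rat PC12 cells (ATCC CRL 1721) grown on collagen Type IV in RPMI 1640 with 10% heat-inactivated horse serum and 5% FBS, 37 °C, 5% CO₂. Seeded at 10,000 cells/well in collagen IV 96-well plates and allowed to adhere 24 h before compound. Tested in duplicate at final 100, 10 and 1 μg/mL; absolute EtOH as control. Neurite outgrowth and intercellular connections scored visually over 2 weeks.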

Saccharomyces cerevisiae = test: Antifungal activity against Saccharomyces cerevisiae after 16 hrs; type: functional
Escherichia coli = test: Antibacterial activity against Escherichia coli after 16 hrs; type: functional
Bacillus subtilis = test: Antibacterial activity against Bacillus subtilis after 16 hrs; type: functional
Jurkat = test: Growth inhibition of human Jurkat T cells at 1 ug/mL after 24 hrs; type: functional, cell-based
Procedure, shortened: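 Cells kept in RPMI 1640 with 10% FBS at 37 °C, 5% CO₂. Harvested, counted and seeded at 200,000 cells/well (1 mL) in 48-well plates, then compound added. After 24 h incubation the cells were pelleted, washed in PBS and lysed. Lysate relative fluorescence measured on a fluorometer.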

PC-12 [2] = test: Induction of neurite outgrowth in rat PC12 cells at 1 ug/mL after 6 days; type: functional, cell-based; procedure, shortened: as §1
PC-12 [3] = test: Induction of neurite outgrowth in rat PC12 cells assessed as neural extensions at 1 ug/mL after 5 days; type: functional, cell-based; procedure, shortened: as §1

CN(C)c1ccc(C2CC(c3ccc4ccccc4c3)=CC=C2C=O)cc1 (stereo not drawn)
Activity (PC-12 [1]): Active
MIC (Saccharomyces cerevisiae): > 100 µg/mL
MIC (Escherichia coli): > 100 µg/mL
MIC (Bacillus subtilis): > 100 µg/mL

CN(C)c1ccc(C2CC(c3ccc(Cl)s3)=CC=C2C=O)cc1 (stereo not drawn)
Activity (Jurkat): Active
MIC (Saccharomyces cerevisiae): > 100 µg/mL
MIC (Escherichia coli): > 100 µg/mL
MIC (Bacillus subtilis): > 100 µg/mL

O=CC1=CC=C(c2ccc3c(c2)Cc2ccccc2-3)CC1c1ccc([N+](=O)[O-])cc1 (stereo not drawn)
Activity (Jurkat): Active
MIC (Saccharomyces cerevisiae): > 100 µg/mL
MIC (Escherichia coli): > 100 µg/mL
MIC (Bacillus subtilis): > 100 µg/mL

O=CC1=CC=C(c2ccc(-c3ccccc3)cc2)CC1c1ccc([N+](=O)[O-])cc1 (stereo not drawn)
Activity (Jurkat): Active
MIC (Saccharomyces cerevisiae): > 100 µg/mL
MIC (Escherichia coli): > 100 µg/mL
MIC (Bacillus subtilis): > 100 µg/mL

Cc1ccc(C2(C)CC(c3ccc(-c4ccccc4)cc3)=CC=C2C=O)o1 (stereo not drawn)
Activity (PC-12 [2]): Active
Activity (Jurkat): Active
MIC (Saccharomyces cerevisiae): > 100 µg/mL
MIC (Escherichia coli): > 100 µg/mL
Activity (PC-12 [3]): Active
MIC (Bacillus subtilis): > 100 µg/mL

CC1C(c2cccs2)=CC=C(C=O)C1c1ccccc1 (stereo not drawn)
MIC (Saccharomyces cerevisiae): > 100 µg/mL
MIC (Escherichia coli): > 100 µg/mL
MIC (Bacillus subtilis): > 100 µg/mL

CN(C)c1ccc(C2CC(c3cccs3)=CC=C2C=O)cc1 (stereo not drawn)
MIC (Saccharomyces cerevisiae): > 100 µg/mL
MIC (Escherichia coli): > 100 µg/mL
MIC (Bacillus subtilis): > 100 µg/mL

CC(C)=CC[C@H]1C(C)=CC=C(C=O)[C@H]1c1ccc([N+](=O)[O-])cc1
MIC (Saccharomyces cerevisiae): > 100 µg/mL
MIC (Escherichia coli): > 100 µg/mL
MIC (Bacillus subtilis): 10 µg/mL (≈ 32.1 µM)

CCCCC[C@H]1C(C)=CC=C(C=O)[C@H]1c1ccc(N(C)C)cc1
MIC (Saccharomyces cerevisiae): > 100 µg/mL
MIC (Escherichia coli): > 100 µg/mL
MIC (Bacillus subtilis): > 100 µg/mL

CC(C)=CCC1CC(C=O)=CC=C1C (stereo not drawn)
MIC (Saccharomyces cerevisiae): > 100 µg/mL
MIC (Escherichia coli): > 100 µg/mL
MIC (Bacillus subtilis): > 100 µg/mL

CC1=C(/C=C/C2=CC=C(C=O)C(C)C2)C(C)(C)CCC1 (stereo not drawn)
MIC (Saccharomyces cerevisiae): > 100 µg/mL
MIC (Escherichia coli): > 100 µg/mL
MIC (Bacillus subtilis): > 100 µg/mL

CN(C)c1ccc(-c2cc(-c3ccc(-c4ccccc4)cc3)ccc2C=O)cc1
MIC (Saccharomyces cerevisiae): > 100 µg/mL
MIC (Escherichia coli): > 100 µg/mL
MIC (Bacillus subtilis): > 100 µg/mL
